Active and inactive are the calls of the source. No cut-off for these calls is given here.
Experiments:
MOLT-4 = assay: Cytotoxicity against human MOLT4 cells assessed as inhibition of cell growth after 4 days by Cell Titer Blue end-point assay; type: cell-based; details: MOLT-4, 96 h
Method in brief: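 MOLT-4 cells in RPMI 1640 with 20% FBS were seeded at 5×10^4 cells/mL and grown 24 h before inhibitor was added. There were 8 concentrations in triplicate, spanning 50 nM to 30 μM final. Treatment lasted 4 days, then CTB was added for 3 h at 37°C. Fluorescence was read at 560Ex/590Em, with cell-free background subtracted and DMSO-only wells taken as 100%. EC50 was fitted from inhibition curves.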

[1] = system: Trypanosoma brucei brucei; assay: Antitrypanosomal activity against bloodstream form of Trypanosoma brucei brucei Lister 427 90-13 assessed as inhibition of growth in log phase at 1 uM after 48 hrs by Cell Titer Blue end-point assay; type: functional; details: Lister 427 90-13, 48 h
Method in brief: (§1)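 Log-phase bloodstream-form cells were seeded at 1×10^5 cells/mL and exposed to compound at a single concentration (0.2% DMSO) for 48 h (4 doublings). AnTat1.1A cells were grown in HMI-9 with 10% FBS and 10% Serum Plus. 90-13 cells were grown in HMI-9 with G418 (2.5 μg/mL) and hygromycin B (5 μg/mL). Cells were pelleted and incubated 3 h at 37°C with CellTiter-Blue. Fluorescence was read at 560/590 nm, background-subtracted and normalized to DMSO controls.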

[2] = system: Trypanosoma brucei brucei; assay: Antitrypanosomal activity against bloodstream form of Trypanosoma brucei brucei AnTat1.1A assessed as inhibition of growth in log phase at 1 uM after 48 hrs by Cell Titer Blue end-point assay; type: functional; method in brief: as §1
[3] = system: Trypanosoma brucei rhodesiense; assay: Antitrypanosomal activity against bloodstream form of Trypanosoma brucei rhodesiense YTat1.1 assessed as inhibition of growth in log phase after 48 hrs by Cell Titer Blue end-point assay; type: functional, organism-based; details: YTat1.1, 48 h
Method in brief: (§2)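 Dose-response: at least 8 final concentrations (50 nM–8 μM, 0.2% DMSO), each in triplicate, on log-phase bloodstream-form cells at 1×10^5 cells/mL. Incubation was 48 h at 37°C, 5% CO2, followed by a 3 h CellTiter-Blue fluorescence read with background subtracted. EC50 was derived from inhibition curves. YTat1.1 was culture-adapted from rat blood in HMI-9 with FBS and Serum Plus; its data come from 2–3 independent experiments. 90-13 was grown in HMI-9 with G418 and hygromycin B.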

[4] = Selectivity ratio of EC50 for human MOLT4 cells to EC50 for bloodstream form of Trypanosoma brucei rhodesiense YTat1.1; type: ADME, cell-based, MOLT-4; details: read-out: Ratio EC50
Method in brief: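 Ratio of MOLT-4 EC50 to YTat1.1 EC50. MOLT-4 cells were grown in RPMI 1640 with 20% FBS, seeded at 5×10^4 cells/mL and grown 24 h before compound was added. Treatment used 8 triplicate concentrations between 50 nM and 30 μM for 4 days, followed by a 3 h CellTiter-Blue read at 37°C. The parasite EC50 came from a 48 h CellTiter-Blue dose-response (50 nM–8 μM).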

[5] = system: Trypanosoma brucei brucei; assay: Antitrypanosomal activity against bloodstream form of Trypanosoma brucei brucei AnTat1.1A assessed as inhibition of growth in log phase at 10 uM after 48 hrs by Cell Titer Blue end-point assay; type: functional; method in brief: as §1
[6] = system: Trypanosoma brucei brucei; assay: Antitrypanosomal activity against bloodstream form of Trypanosoma brucei brucei Lister 427 90-13 assessed as inhibition of growth in log phase at 10 uM after 48 hrs by Cell Titer Blue end-point assay; type: functional; details: Lister 427 90-13, 48 h; method in brief: as §1
[7] = system: Trypanosoma brucei brucei; assay: Antitrypanosomal activity against bloodstream form of Trypanosoma brucei brucei assessed as inhibition of growth in log phase at 1 uM after 48 hrs by Cell Titer Blue end-point assay; details: read-out: GI
Trypanosoma brucei = assay: Inhibition of NH3-AU1 epitope-tagged recombinant Trypanosoma brucei AUK1 expressed in procyclic form trypanosome AnTat1.1 assessed as decrease in myelin basic protein phosphorylation at 500 nM preincubated for 5 mins by pull down assay in presence of [gamma-32P]ATP
Method in brief: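 AU1-tagged TbAUK1 came from procyclic AnTat1.1 cells pretreated with 16 μM MG132 for 3 h. Lysate was pre-cleared and immunoprecipitated overnight at 4°C on AU1 beads. Bead kinase was mixed with 160 μg myelin basic protein in Hepes/KCl/NaF/MgCl2/DTT buffer, pH 7.4, with drug preincubated 5 min. Reactions were started with 8 μM ATP plus [γ-32P]ATP and run 30 min at 30°C. Products were read by SDS-PAGE autoradiography.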

[8] = system: Trypanosoma brucei brucei; assay: Antitrypanosomal activity against bloodstream form of Trypanosoma brucei brucei Lister 427 90-13 assessed as inhibition of growth in log phase after 48 hrs by Cell Titer Blue end-point assay; type: functional, organism-based; details: Lister 427 90-13, 48 h; method in brief: as §2
[9] = Selectivity ratio of EC50 for human MOLT4 cells to EC50 for bloodstream form of Trypanosoma brucei brucei Lister 427 90-13; type: ADME, cell-based, MOLT-4; details: read-out: Ratio EC50
Method in brief: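 The ratio is MOLT-4 EC50 over T. b. brucei 90-13 EC50. BF 90-13 cells in HMI-9 with G418 and hygromycin B were seeded at 1×10^5 cells/mL and exposed 48 h to 8 concentrations (50 nM–8 μM final, 0.2% DMSO) in triplicate. MOLT-4 cells were treated 4 days. Both were read by CTB fluorescence, with EC50 fitted from inhibition curves.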

SMILES	EC50 (MOLT-4) [µM]	inhibition at 1 µM [1] [%]	inhibition at 1 µM [2] [%]	EC50 [3] [µM]	selectivity ratio [4]	inhibition at 10 µM [5] [%]	inhibition at 10 µM [6] [%]	inhibition of growth at 1 µM [7] [%]	inhibition (Trypanosoma brucei)	EC50 [8] [µM]	selectivity ratio [9]
CN1CCN(c2ccc(C(=O)Nc3n[nH]c4c3CN(C(=O)Cc3cccc5ccccc35)C4)cc2)CC1	14.2	26	82	0.61	23	98	100	> 60			
CO[C@@H](C(=O)N1Cc2[nH]nc(NC(=O)c3ccc(N4CCN(C)CC4)cc3)c2C1)c1ccccc1 [DANUSERTIB]				0.15					Active	0.6	
Cc1[nH]c2ccccc2c1CC(=O)N1Cc2[nH]nc(NC(=O)c3ccc(N4CCN(C)CC4)cc3)c2C1		34	62	1.2	1	98	63	> 60			
CN1CCN(c2ccc(C(=O)Nc3n[nH]c4c3CN(C(=O)Cc3c(F)cc(F)cc3F)C4)cc2)CC1		41	23			100	72				
CN1CCN(c2ccc(C(=O)Nc3n[nH]c4c3CN(C(=O)Cc3ccc(F)c(F)c3)C4)cc2)CC1		29	18			98	53				
CN1CCN(c2ccc(C(=O)Nc3n[nH]c4c3CN(C(=O)c3ccccc3)C4)cc2)CC1	0.54								inactive	11.1	0.05
Cc1ccc(C)c(CC(=O)N2Cc3[nH]nc(NC(=O)c4ccc(N5CCN(C)CC5)cc4)c3C2)c1	2.65	18	34	1.2	2.2	99	100	> 60			
CN1CCN(c2ccc(C(=O)Nc3n[nH]c4c3CN(C(=O)Cc3ccc(F)cc3F)C4)cc2)CC1		40	6			98	62				
CN1CCN(c2ccc(C(=O)Nc3n[nH]c4c3CN(C(=O)Cc3c(F)ccc(F)c3F)C4)cc2)CC1	2.22	14	52	0.32	6.9	98	77	> 60			
CO[C@@H](C(=O)N1Cc2n[nH]c(NC(=O)c3ccc(N4CCN(C)CC4)cc3)c2C1)c1ccccc1 [DANUSERTIB]					1						0.25
CN1CCN(c2ccc(C(=O)Nc3n[nH]c4c3CN(C(=O)Cc3cc(F)ccc3F)C4)cc2)CC1		37	6			98	97				
COC(C(=O)N1Cc2[nH]nc(NC(=O)c3ccc(N4CCN(C)CC4)cc3)c2C1)c1ccccc1 (racemic)	4.13	15	77	0.61	6.8	97	25	> 60			
CN1CCN(c2ccc(C(=O)Nc3n[nH]c4c3CN(C(=O)Cc3cccc(Cl)c3)C4)cc2)CC1	4	33	35	0.58	6.9	98	98	> 60		0.85	
Cc1nc(CC(=O)N2Cc3[nH]nc(NC(=O)c4ccc(N5CCN(C)CC5)cc4)c3C2)cs1		8	23			53	14				
Cc1cc(C)cc(CC(=O)N2Cc3[nH]nc(NC(=O)c4ccc(N5CCN(C)CC5)cc4)c3C2)c1	4.46	26	85	1.04	4.3	99	100	> 60		2.56	
Cc1ccc(C(C)C(=O)N2Cc3[nH]nc(NC(=O)c4ccc(N5CCN(C)CC5)cc4)c3C2)cc1 (racemic)	5.48	19	19	0.86	6.4	100	100	> 60			
CN1CCN(c2ccc(C(=O)Nc3n[nH]c4c3CN(C(=O)Cc3cc(F)cc(F)c3F)C4)cc2)CC1	2.31	26	44	2	1.2	99	94	> 60			
CCc1cccc(CC)c1NC(=O)N1Cc2[nH]nc(NC(=O)c3ccc(N4CCN(C)CC4)cc3)c2C1 [PHA-680632]	0.22			1.25					Active	4	
CN1CCN(c2ccc(C(=O)Nc3n[nH]c4c3CN(C(=O)Nc3ccccc3)C4)cc2)CC1	3.55								Active	6.1	0.58
CC(C)C(C(=O)N1Cc2[nH]nc(NC(=O)c3ccc(N4CCN(C)CC4)cc3)c2C1)c1ccccc1 (racemic)		62	99	0.4	6.3	99	100	> 60		0.67	
CN1CCN(c2ccc(C(=O)Nc3n[nH]c4c3CN(C(=O)Cc3c(F)cccc3F)C4)cc2)CC1		32	20			97	66				
Cc1nc(C)c(CC(=O)N2Cc3[nH]nc(NC(=O)c4ccc(N5CCN(C)CC5)cc4)c3C2)s1		6	13			35	12				
CCS(=O)(=O)Nc1ccc2c(c1)/C(=C(/Nc1ccc(CN3CCCCC3)cc1)c1ccccc1)C(=O)N2									Active		
CN1CCN(c2ccc(C(=O)Nc3n[nH]c4c3CN(C(=O)CC3CC(=O)c5ccccc53)C4)cc2)CC1 (racemic)		27	34			79	35				
Cc1ccc(S(=O)(=O)N2Cc3[nH]nc(NC(=O)c4ccc(N5CCN(C)CC5)cc4)c3C2)cc1	0.94								Active	5.7	0.16
CN1CCN(c2ccc(C(=O)Nc3n[nH]c4c3CN(C(=O)Cc3cc(F)cc(F)c3)C4)cc2)CC1	0.63	37	98	0.91	0.7	98	99	> 60		0.59	
CCc1cccc(CC)c1NC(=O)N1Cc2n[nH]c(NC(=O)c3ccc(N4CCN(C)CC4)cc3)c2C1 [PHA-680632]					0.18						0.06

Source: ChEMBL document CHEMBL2346529, “The human Aurora kinase inhibitor danusertib is a lead compound for anti-trypanosomal drug discovery via target repurposing” (Eur J Med Chem, 2013)
